Assay results taken from ChEMBL document CHEMBL3286247, “Expansion of Antibacterial Spectrum of Muraymycins toward Pseudomonas aeruginosa” (ACS Med Chem Lett, 2014).
Converted amounts (≈) assume the structure as drawn.

Tests used:
Pseudomonas aeruginosa [1] = assay: Antibacterial activity against Pseudomonas aeruginosa PAO1 assessed as growth inhibition after 20 hrs by microdilution method; type: functional; conditions: PAO1, 20 h
Summary of the method: (§1)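 Broth microdilution per CLSI in cation-adjusted Mueller-Hinton broth, using serial 2-fold compound dilutions. Each strain was inoculated at 5 × 10⁴ CFU per well in 0.1 mL. Plates were incubated at 35 °C for 20 h, and the MIC was then scored.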

[2] = Inhibition of Staphylococcus aureus MraY by fluorescence assay
Summary of the method: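 Purified S. aureus MraY was given UDP-MurNAc-dansylpentapeptide as substrate. Formation of dansylated lipid I was followed by fluorescence enhancement (excitation 355 nm, emission 535 nm).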

Pseudomonas aeruginosa [3] = assay: Antibacterial activity against Pseudomonas aeruginosa YY165 deltamexB mutant assessed as growth inhibition after 20 hrs by microdilution method; type: functional; conditions: YY165, 20 h
Summary of the method: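 Broth microdilution per CLSI in cation-adjusted Mueller–Hinton broth; serial 2-fold compound dilutions inoculated with 5 × 10⁴ CFU per well (0.1 mL), incubated 35 °C for 20 h, then MIC scored. Strain YY165 is a MexB deletion mutant lacking the inner-membrane transporter of the MexAB-OprM efflux system.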

Pseudomonas aeruginosa [4] = assay: Antibacterial activity against Pseudomonas aeruginosa ATCC 25619 assessed as growth inhibition after 20 hrs by microdilution method; type: functional; conditions: ATCC 25619, 20 h; summary of the method: as §1
Pseudomonas aeruginosa [5] = assay: Antibacterial activity against clinical isolate Pseudomonas aeruginosa SR27156 assessed as growth inhibition after 20 hrs by microdilution method; type: functional; conditions: SR27156, 20 h; summary of the method: as §1
Pseudomonas aeruginosa [6] = assay: Antibacterial activity against Pseudomonas aeruginosa ATCC 27853 assessed as growth inhibition after 20 hrs by microdilution method; type: functional; conditions: ATCC 27853, 20 h; summary of the method: as §1
[7] = Metabolic stability in rat liver microsomes assessed as compound remaining at 2 uM after 30 mins incubation by LC-MS/MS analysis
[8] = Metabolic stability in human liver microsomes assessed as compound remaining at 2 uM after 30 mins incubation by LC-MS/MS analysis
HepG2 = assay: Cytotoxicity against human HepG2 cells; type: functional, cell-based

| Compound | MIC (Pseudomonas aeruginosa [1]) | IC50 [2] | MIC (Pseudomonas aeruginosa [3]) | MIC (Pseudomonas aeruginosa [4]) | MIC (Pseudomonas aeruginosa [5]) | MIC (Pseudomonas aeruginosa [6]) | remaining at 0.5 h, 2 µM [7] | remaining at 0.5 h, 2 µM [8] | IC50 (HepG2) |
| --- | --- | --- | --- | --- | --- | --- | --- | --- | --- |
| CCCCCCCCCCCCCCCCC(=O)N[C@@H](CCCNC(=N)N)C(=O)NCCCN[C@H](C(=O)O)[C@H](O[C@@H]1O[C@H](CN)[C@@H](O)[C@H]1O)[C@H]1O[C@@H](n2ccc(=O)[nH]c2=O)[C@H](O)[C@@H]1O | 16 µg/mL (≈ 17.5 µM) | 1.6 nM | 8 µg/mL (≈ 8.75 µM) | 16 µg/mL (≈ 17.5 µM) | 16 µg/mL (≈ 17.5 µM) | 32 µg/mL (≈ 35 µM) | 81.1% | 89.5% |  |
| CCCCCCCCCCCCCCCCNC(=O)[C@@H](NCCCNC(=O)[C@@H](N)CCCNC(=N)N)[C@H](O[C@@H]1O[C@H](CN)[C@@H](O)[C@H]1O)[C@H]1O[C@@H](n2ccc(=O)[nH]c2=O)[C@H](O)[C@@H]1O | 32 µg/mL (≈ 36.2 µM) | 12.2 nM | 16 µg/mL (≈ 18.1 µM) | 16 µg/mL (≈ 18.1 µM) | 16 µg/mL (≈ 18.1 µM) | 16 µg/mL (≈ 18.1 µM) |  |  |  |
| CCCCCCCCCCCCCCCCC(=O)N[C@@H](CCCNC(=N)N)C(=O)NCCCN[C@H](C(=O)NCCCCNC(=N)N)[C@H](O[C@@H]1O[C@H](CN)[C@@H](O)[C@H]1O)[C@H]1O[C@@H](n2ccc(=O)[nH]c2=O)[C@H](O)[C@@H]1O | 4 µg/mL (≈ 3.9 µM) | 0.6 nM | 4 µg/mL (≈ 3.9 µM) | 8 µg/mL (≈ 7.8 µM) | 8 µg/mL (≈ 7.8 µM) | 8 µg/mL (≈ 7.8 µM) | 69.8% | 86.9% | 34 µg/mL (≈ 33.1 µM) |
| CC(C)C[C@H](NC(=O)[C@@H](NC(=O)N[C@H](C(=O)O)C(C)C)[C@@H]1CCNC(=N)N1)C(=O)NCCCN[C@H](C(=O)O)[C@H](O[C@@H]1O[C@H](CN)[C@@H](O)[C@H]1O)[C@H]1O[C@@H](n2ccc(=O)[nH]c2=O)[C@H](O)[C@@H]1O [MURAMYCIN D2] | > 64 µg/mL | 2.8 nM | 64 µg/mL (≈ 69.9 µM) | 64 µg/mL (≈ 69.9 µM) | 32 µg/mL (≈ 34.9 µM) | > 64 µg/mL |  |  |  |
